# In the library only some 2.2% were active in any assay of this set; here they are far more common.
# Neddyl block – inhibitors of cullin neddylation, primary screen, biochemical, TR-FRET, uHTS, NAE and Ubc12; NEDD8-conjugating enzyme Ubc12 (Homo sapiens) + NEDD8-activating enzyme E1 regulatory …; calls only at 25 µM; 0.58% of 360,000 active; AID 651699, 2012; in the data active = inhibition above about 36%
# SKN-1 block – suppressors of acrylamide-induced Pgst-4::GFP reporter in worms, primary screen, SKN-1 inhibitor project, whole organism, uHTS, GFP/RFP fluorescence ratio, strain VP596 | inhibition, % at 21.8 µM | C. elegans VP596 Pgst-4::GFP/RFP ratio, 24 h | 0.49% of 360,000 active;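 active = interference check ratio from 0.5 to 1.5 plus GFP to RFP signal ratio inhibition reaching or exceeding a fixed threshold, cut at about 30% in these data, passing the limit was not always enough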
# KLK7 zymogen act – proKLK7 zymogen activators, primary screen, biochemical, fluorescence intensity; Kallikrein-7 (Homo sapiens), P49862; purified proKLK7, EDANS-DABCYL substrate fluorescence; 100% is mature enzyme control, 0% vehicle; activation, % at 7 µM; 0.9% of 370,000 active;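 active = activation above the mean of all tested compounds plus 3 SD, computed per campaign excluding outliers beyond control limits, cut at about 13% in these data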
# Target sequence (P49862 whole entry, looked up): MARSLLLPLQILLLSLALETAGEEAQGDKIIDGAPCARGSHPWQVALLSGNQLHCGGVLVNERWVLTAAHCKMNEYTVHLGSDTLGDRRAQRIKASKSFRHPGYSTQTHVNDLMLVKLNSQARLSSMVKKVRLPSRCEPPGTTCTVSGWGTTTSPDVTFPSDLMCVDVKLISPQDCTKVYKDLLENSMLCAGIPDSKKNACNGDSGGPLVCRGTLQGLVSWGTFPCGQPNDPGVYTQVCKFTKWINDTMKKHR
# Tn6 DDE FP – inhibitors of Tn6 peptide binding to fibrin DD(E), primary screen, biochemical, fluorescence polarization, human fibrin, Tn6 probe | Fibrin DD(E) TRITC-Tn6 fluorescence polarization displacement | inhibition, % at 8.3 µM | 0.21% of 370,000 active | AID 720509, 2013 | Fibrinogen beta chain (Homo sapiens), P02675;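 active = inhibition above a per-campaign cutoff: mean of compounds within control limits plus 3 SD, cut at about 15% in these data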;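 also: 0% = median of all compound wells on the plate and 100% = blocking peptide control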
# Target sequence (P02675 whole entry, looked up): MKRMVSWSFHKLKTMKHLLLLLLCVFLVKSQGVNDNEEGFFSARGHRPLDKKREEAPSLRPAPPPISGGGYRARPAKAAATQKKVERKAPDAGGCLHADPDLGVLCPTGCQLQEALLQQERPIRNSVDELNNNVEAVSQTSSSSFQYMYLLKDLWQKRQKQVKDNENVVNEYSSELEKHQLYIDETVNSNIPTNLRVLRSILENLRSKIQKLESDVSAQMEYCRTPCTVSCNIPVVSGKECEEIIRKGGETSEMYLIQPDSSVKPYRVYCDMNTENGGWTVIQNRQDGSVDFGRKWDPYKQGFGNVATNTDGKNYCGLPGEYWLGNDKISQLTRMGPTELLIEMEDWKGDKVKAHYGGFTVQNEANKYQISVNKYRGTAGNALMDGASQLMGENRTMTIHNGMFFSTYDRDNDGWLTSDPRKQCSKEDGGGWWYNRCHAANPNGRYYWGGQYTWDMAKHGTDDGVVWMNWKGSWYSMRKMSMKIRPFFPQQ
# MT1-MMP act inh – blockers of MT1-MMP proenzyme processing, primary screen, HT1080 RFP-PRO-GFP cells, GFP/RFP fluorescence; Matrix metalloproteinase-14 (Homo sapiens), P50281; GFP/RFP ratio fluorescence, overnight; percent of plate control window, DMSO zero; GFP/RFP ratio change, % at 20 µM; 0.061% of 360,000 active;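 active = GFP/RFP ratio change of at least 30% with cell ATP level not reduced by more than half and red fluorescence within 50% of control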
#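 Test system: HT1080 cells expressing an RFP-PRO-GFP fluorescent reporter construct / Compound dosing: single-point 20 µM compound, 1% DMSO / Schedule: cells overnight before dosing, compound overnight, 37 °C, 5% CO2 / Evaluation: GFP/RFP fluorescence ratio / Control set: DMSO and RFP-L50D-GFP cell wells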
# Tn7 DDE FP – inhibitors of Tn7 peptide binding to fibrin DD(E), primary screen, biochemical, fluorescence polarization, human fibrin, Tn7 probe. Fibrinogen beta chain (Homo sapiens), P02675. FP displacement of FITC-Tn7 peptide from fibrin DD(E); 0% = median of compound wells per plate. inhibition, % at 8.3 µM. 0.13% of 370,000 active. AID 720508, 2013;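 active = inhibition above the mean of compounds falling within the control limits plus 3 SD of them, cut at about 14% in these data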;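 also: 0% = plate median of compound wells and 100% = 10 µM Aha-Tn7 peptide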
#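 Test system: human clot-derived fibrin DD(E) complex / Quantity: 2 µM final DD(E) protein / Incubation: 10 min plus 3 h, room temperature / Measured by: fluorescence polarization / Benchmarks: high control of 10 µM Aha-Tn7 peptide / Replicates: singlicate testing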
# proKLK7 act conf – proKLK7 zymogen activators, confirmation, biochemical, fluorescence intensity, triplicate; purified proKLK7, EDANS-DABCYL substrate fluorescence; scaled: vehicle 0, mature enzyme 100; shares compounds with KLK7 zymogen act; activation, % at 7 µM; AID 686949, 2013; 68% of 3,200 active;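 active = activation, as change over the incubation, above the mean of all tested compounds plus 3 SD, cut at about 13% in these data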
# EDANS-DABCYL int – EDANS-DABCYL substrate optical interference, artefact control for kallikrein-7 zymogen activator project, biochemical, fluorescence intensity, high throughput; shares compounds with KLK7 zymogen act; no enzyme, 4 h; solvent 0%, active enzyme control 100%; activation, % at 7 µM; 80% of 3,200 active;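 active = activation above the all-compound mean plus 3 SD, ignoring values outside control-based bounds, cut at about 4.8% in these data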;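 also: value is the 4 h activation minus the activation read at time zero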
# K7 EDANS ctr – optically interferes with EDANS-DABCYL fluorescence, kallikrein-7 activator counter-screen. EC50, µM. shares compounds with KLK7 zymogen act. 20% of 250 active. EDANS-DABCYL peptide fluorescence interference, no enzyme;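 active = compounds that raise the fluorescence signal in this interference counterscreen, with EC50 at or below 10 µM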;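 also: intact quenched peptide substrate alone read at 355 nm excitation and 520 nm emission; signal is fluorescence gain from T0 to T4 after four hours at room temperature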
# Active calls of the source: *; i = inactive; nt = not tested or not shown; ! = not confirmed by another sample.
SMILES,Neddyl block,SKN-1 block,KLK7 zymogen act,Tn6 DDE FP,MT1-MMP act inh,Tn7 DDE FP,proKLK7 act conf,EDANS-DABCYL int,others
COCCCNC(=O)c1cc2cc3cc(OC)ccc3nc2o1,nt,-7.1,22.8*,-2.1,4.2,-7.4,23.4*,28.5*,
Cc1cccn2c(=O)c3cc(C(=O)NC4CCCC4)c(=N)n(CC4CCCO4)c3nc12 (stereo not drawn),nt,10.8,81.0*,-5.0,1.8,2.6,-30.5,-34.0,
CCC(C)NC(=O)c1cc(-c2cccs2)nc2ccccc12 (stereo not drawn),nt,0.5,25.6*,-1.0,-2.0,-2.1,-15.2,-26.9,
CC(=O)Nc1ccc(NC(=O)C2CC(=O)N(c3ccc(Cl)cc3)C2)cc1 (stereo not drawn),i,-1.1,-0.2,1.7,-0.1,1.6,nt,nt,
CCOCCCNc1nc2nc3ccc(C)cn3c(=O)c2cc1C(=O)NCC1CCCO1 (stereo not drawn),i,-2.6,55.0*,3.0,-0.3,-3.8,16.5*,25.8*,
CCOC(=O)CC(=O)CSc1nc(N)c(C#N)c(-c2ccc(F)cc2)c1C#N,i,6.2,13.8*,-2.4,-2.9,5.5,13.2*,13.1*,
CCc1ccccc1NC(=O)CC(=O)Nc1ccccc1CC,i,6.2,0.3,4.8,-0.8,5.6,nt,nt,
COc1ccc(S(=O)(=O)NCc2cccnc2)cc1Br,i,14.3,0.2,-5.0,8.3,-7.7,nt,nt,
CCOc1ccc(N(C(=O)Cn2nnc3ccccc32)C(C(=O)NC(C)(C)CC)c2cccn2C)cc1 (stereo not drawn),i,3.0,0.3,-0.6,-4.6,3.9,nt,nt,
Cc1ccc(S(=O)(=O)NN2C(=O)c3ccccc3NC2c2ccccc2F)cc1 (stereo not drawn),nt,7.2,2.5,1.7,-4.6,0.9,nt,nt,
COc1ccc2ccccc2c1C1NC(=O)c2ccccc2N1 (stereo not drawn),nt,5.2,16.0*,7.3,-4.9,-4.0,12.6,6.6*,
Nc1cccc2c1C(=O)N(C(=O)c1cccc(S(=O)(=O)N3CCCC3)c1)C2=O,nt,12.8,32.0*,-0.1,-1.2,0.4,189.6*,196.0*,
Cc1ccc(CNC(=S)Nc2ccc3c(c2)c(=O)n(C)n3Cc2cccc(C(F)(F)F)c2)cc1,nt,14.0,2.1,-2.8,3.8,-10.9,nt,nt,
COc1cc(OC)c(-c2nnc(-c3ccc(OC)c(OC)c3OC)o2)cc1OC,nt,5.9,13.2*,-1.3,12.5,-3.5,-34.4,-33.0,
CCN1CCN(C(=O)c2cc(-c3ccco3)nc3ccccc23)CC1,nt,15.7,84.2*,11.3,-3.0,5.6,71.6*,72.4*,
CCCn1c(N)c(N(CCOC)C(=O)COC(=O)c2ccccc2NCCO)c(=O)[nH]c1=O,nt,6.3,24.3*,9.1,0.2,3.0,28.7*,29.1*,
COc1cc(C(=O)Nc2cccc(-c3cn4cccnc4n3)c2)cc(OC)c1OC,nt,3.8,30.0*,2.0,13.6,-1.4,-9.3,-11.2,
O=C(CN(C(=O)OCC1c2ccccc2-c2ccccc21)[C@@H](Cc1ccccc1)C(=O)O)OCc1ccc(C(=O)NCc2ccccc2)cc1,nt,nt,0.2,-4.1,nt,1.6,nt,nt,
C/C(=N\NC(=O)c1cccc(Br)c1)c1ccc(Br)cc1,i,-2.9,0.2,1.9,4.7,-10.8,nt,nt,
Cc1c(CCC(=O)NCCCN2CCCC2=O)c(=O)oc2c(C)c(O)ccc12,nt,11.9,79.0*,4.7,1.8,-11.1,62.5*,77.4*,
C=CCN(CC=C)Cc1c(O)ccc2c(=O)c(-c3ccccc3)coc12,nt,5.1,37.6*,5.4,-7.7,-4.3,25.6*,28.6*,
COC(=O)c1nc2ccc(N3CCOCC3)cc2c(C)c1C(=O)OC,nt,5.0,22.2*,9.5,-0.8,-3.8,1.8,24.6*,
CCN(CC)c1ccc(/C=C2/C(=O)ON=C2C)cc1,i,22.1,-0.4,1.2,-7.3,-3.6,nt,nt,
COCCNc1nc(Oc2ccccc2)c2sccc2n1,i,-1.6,0.2,5.4,-3.2,-1.5,nt,nt,
CC(O)(CS(=O)(=O)c1ccc(Br)cc1)c1ccccc1 (stereo not drawn),i,-1.3,0.4,0.3,0.4,4.4,nt,nt,
SMILES,Neddyl block,SKN-1 block,KLK7 zymogen act,Tn6 DDE FP,MT1-MMP act inh,Tn7 DDE FP,proKLK7 act conf,EDANS-DABCYL int,others
COC(=O)[C@@]12C[C@@H](CC(=O)N3CCN(C(=O)c4ccco4)CC3)C(=O)N(Cc3ccco3)C1=CCC(C)(C)C2,i,-6.6,0.8,0.0,-4.6,1.1,nt,nt,
Cc1ccc(-c2c(C#N)c(N)nc3c2CCCCCC3)o1,i,8.6,-2.3,-2.0,-6.3,-7.7,nt,nt,
COc1cc2ccc(=O)oc2c(O[C@@H]2O[C@H](CO)[C@@H](O)[C@H](O)[C@H]2O)c1O,nt,-10.4,68.1*,8.4,1.2,4.5,68.8*,67.4*,
CCCS(=O)(=O)N1CCCC(C(=O)NCCCN2CCCC2=O)C1 (stereo not drawn),i,-23.2,-1.0,3.8,5.0,0.7,nt,nt,
COc1cc2ccccc2cc1C(=O)OCC(=O)N1CCOCC1,nt,5.4,15.4*,14.6,2.8,-7.7,22.4*,18.7*,K7 EDANS ctr=>69.5
O=C(NCc1nnc(SCC(=O)N2CCCC2)o1)c1ccccc1F,i,11.6,62.0*,-5.2,-0.5,0.5,0.4,0.7,
O=C(Nc1nc2n(n1)C(c1ccccc1)CC(c1ccc(Cl)cc1)N2)c1ccco1 (stereo not drawn),i,14.4,0.9,-5.8,2.6,-6.7,nt,nt,
CCOC(=O)C1CCCN(C(=O)c2cc(-c3ccco3)nc3ccccc23)C1 (stereo not drawn),i,16.6,30.7*,2.4,-7.4,3.4,31.2*,33.6*,
Cc1nc(/C=C\C(=O)O)c2cc(C)oc2n1,nt,-0.4,12.6*,2.0,0.1,-3.5,19.9*,22.5*,
COc1cc2cc(C(=O)N3CCN(Cc4ccc5c(c4)OCO5)CC3)c(=O)oc2cc1OC,nt,5.6,61.2*,-3.8,-0.7,3.2,68.4*,73.0*,
COc1ccc(S(=O)(=O)N2CCC(C(=O)NCc3ccco3)CC2)cc1,i,-20.6,0.4,1.9,4.7,-1.4,nt,nt,
